This is an account of results in BindingDB's records for doi:10.1021/jm030110r (Pharmaceutical Research Institute, 2003).

The assay deals with Proto-oncogene tyrosine-protein kinase Src (Rattus norvegicus, UniProt Q9WUD9). Put plainly: Inhibition of v-Src tyrosine kinase autophosphorylation in SR3Y1 cells after 15 hr. The method, boiled down:
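SR-3Y1 cells exposed to drug 15 h, lysed on ice 20 min in Tris pH 7.5 RIPA-type buffer with protease inhibitors and 1 mM vanadate. Equal-protein lysates run on SDS-PAGE, blotted with anti-phosphotyrosine antibody, HRP secondary, ECL detection. IC50 = concentration halving tyrosine phosphorylation.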

pIC50: −log10 of the molar value.

Chain of Proto-oncogene tyrosine-protein kinase Src (Q9WUD9 2-536 limits assumed): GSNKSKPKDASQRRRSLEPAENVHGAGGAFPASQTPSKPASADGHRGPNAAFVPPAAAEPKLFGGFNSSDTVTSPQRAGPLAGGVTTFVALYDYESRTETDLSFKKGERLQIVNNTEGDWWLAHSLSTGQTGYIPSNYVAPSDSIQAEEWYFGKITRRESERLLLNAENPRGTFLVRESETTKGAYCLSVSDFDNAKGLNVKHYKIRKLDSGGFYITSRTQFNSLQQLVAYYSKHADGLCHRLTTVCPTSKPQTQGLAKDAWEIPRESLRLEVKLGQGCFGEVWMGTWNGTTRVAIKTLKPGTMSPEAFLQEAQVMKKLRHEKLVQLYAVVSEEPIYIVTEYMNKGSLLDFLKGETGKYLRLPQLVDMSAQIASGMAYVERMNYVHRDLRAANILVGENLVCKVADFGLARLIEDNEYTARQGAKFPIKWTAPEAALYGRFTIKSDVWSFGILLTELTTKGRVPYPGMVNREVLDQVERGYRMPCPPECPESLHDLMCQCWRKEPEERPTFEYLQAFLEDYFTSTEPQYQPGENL

In the case of `C[C@@H]1C[C@H]2O[C@@H]2\C=C/C=C/C(=N\OCC(=O)N2CCN(C)CC2)Cc2c(Cl)c(O)cc(O)c2C(=O)O1` [16-Chloro-17,19-dihydroxy-4-methyl-3,7-dioxa-tricyclo[13.4.0.0*6,8*]nonadeca-1(19),9,11,15,17-pentaene-2,13-dione 13-{O-[2-(4-methyl-piperazin-1-yl)-2-oxo-ethyl]-oxime}], the pIC50 (usually the IC50 on a negative log10 scale, so that one unit is a factor of ten) was 7.89.
